The results in this text go back to PubChem BioAssay.

Active and inactive are the calls of the source.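 The calls were made as follows, unless noted: active = inhibition at or above 50% relative to wild type and mutant plate controls; inactive = inhibition below 50%.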

Assay [1] in a line: inhibitors of TNFa-induced NFkB p65 translocation, primary screen, imaging, HUVEC, MLSMR starter and 10KST1 sets (AID 438;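 active = inhibition above 20% together with a positive visual image hit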;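 also: compound added about 3h40 before a 20 min TNFalpha stimulation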;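 as to inhibition: signal is the nuclear over cytoplasmic p65 intensity ratio per well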). The conditions noted are these: HUVEC TNFa-induced p65 nuclear translocation; cell count: measured here: nuclei count (cytotoxicity indicator), at 2.08 µM; inhibition: at 2 µM, stronger effect = higher value, 0% TNFa-plus-vehicle, 100% no-TNFa wells.
The nature of assay [2]: inhibitors of E-selectin induction by TNFa, primary screen, imaging, HUVEC, immunofluorescence, MLSMR starter and 10KST1 sets (AID 487;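 active = visually confirmed hit in the image check and inhibition above 20%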;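 as to inhibition: signal is fraction of cell area covered by stained E-selectin grains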;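 as to nuclei count: 100% = median nuclei count of all wells on the same plate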). The note with it: HUVEC TNFalpha-induced E-selectin immunofluorescence imaging, at 2 µM; inhibition: stronger effect = higher value; nuclei count: measured here: cell number, toxicity.
Assay [3] is described as follows: DUSP6 inhibitors restoring Erk phosphorylation by chemical complementation, primary imaging in DUSP6-transfected HeLa (AID 609;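 active = compounds giving at least 50% inhibition in the cell-based MKP-3 phosphatase rescue imaging test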;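 as to inhibition: phospho-Erk level distribution per well compared with pooled transfected vehicle control wells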). The conditions noted are these: HeLa MKP-3 transfected, phospho-Erk imaging KS statistic, at 10 µM, cells stimulated with TPA for 15 min.
Assay [4] concerns the target Dual specificity protein phosphatase 6 (Homo sapiens) (UniProt Q16828). Described as above. The conditions noted are these: HeLa MKP-3 transfected, phospho-Erk imaging KS statistic; at 10 µM; stronger effect = higher value; cells stimulated with TPA for 15 min.
Assay [5] deals with Voltage-gated potassium channel subunit beta-2 (Rattus norvegicus) (UniProt P62483). Nature of the assay: KvBeta enzyme negative modulators, primary screen, biochemical, NADPH fluorescence (AID 622;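 active = fluorescence slope higher than the sample average by over 3 SD, cut at about -0.22 in these data, passing the limit was not always enough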;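 also: slope of raw intensity against log time taken from 70 to 1610 s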). The conditions noted are these: recombinant KvBeta, 4-cyanobenzaldehyde reduction, at 10 µM, stronger effect = higher value.
The target is the same in assay [6]. The experiment in a line: KvBeta positive modulators, primary screen, biochemical, NADPH fluorescence (AID 623;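 active = NADPH fluorescence slope more negative than the mean of all samples by about 3 SD, 99.7% confidence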;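 also: fluorescence intensity change per second fitted from 20 to 320 s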). The conditions noted are these: Recombinant KvBeta, NADPH fluorescence decrease slope, 10 min; at 10 µM; stronger effect = lower value.
Assay [7] concerns the target Alpha-2C adrenergic receptor (Homo sapiens) (UniProt P18825). Nature of the assay: modulators of alpha2C/GIRK thallium flux, primary screen, cell-based, HEK293 alpha2C/GIRK1/2 (AID 624;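 active = fluorescence slope after compound addition differing from the mean of all screened samples at 99.7% confidence, in either direction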;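 also: slope of fluorescence ratio to pre-addition baseline per second over 15 to 24 s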). The note with it: thallium flux BTC fluorescence, at 10 µM, actives lie on both sides.
Assay [8] is described as follows: inhibitors of larval lipid processing in zebrafish, primary screen, whole organism, PED6 fluorescence, gall bladder and intestine (AID 686;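 active = a full or partial loss of lipid-probe fluorescence in the fish gall bladder, intestine or both, judged by eye; inactive = no fluorescence loss, or compound toxic to the fish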;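 also: larvae 5 to 7 days old with five fish per well; signal comes from phospholipase A2 cleavage of quenched PED6 carried via bile; overnight exposure to compound and PED6 before scoring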). The note with it: Zebrafish larvae PED6 lipid processing, fluorescence scoring; screened at 20 µM (by protocol). The gist of the method:
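System: live zebrafish larvae aged 5-7 days, whole organism; measure: graded gall bladder and intestinal fluorescence inhibition per well; incubation: overnight exposure; reagent: ingested quenched lipid PED6 at 100 nM; signal: By-eye fluorescence microscopy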

Assay [9] can be described thus: inhibitors of Chlamydomonas gravitaxis, primary screen, whole organism, Chlamydomonas reinhardtii, WT vs cilia-less mutant, absorbance, 96-well (AID 463189).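 Also: 0% = wild type cc124 cells in DMSO and 100% = ciliumless bld1 mutant cells.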 The note with it: OD600 absorbance, 2 days, at 10 µM, stronger effect = higher value.
The mark [10] stands for this setting: measured here: cell density z-score.
[11] abbreviates: measured here: nuclear c-Myc green intensity z-score.
The mark [12] stands for this setting: measured here: nuclear pErk red intensity z-score, stronger effect = higher value.

Dual specificity protein phosphatase 6 (Homo sapiens), sequence (Q16828 whole entry, looked up): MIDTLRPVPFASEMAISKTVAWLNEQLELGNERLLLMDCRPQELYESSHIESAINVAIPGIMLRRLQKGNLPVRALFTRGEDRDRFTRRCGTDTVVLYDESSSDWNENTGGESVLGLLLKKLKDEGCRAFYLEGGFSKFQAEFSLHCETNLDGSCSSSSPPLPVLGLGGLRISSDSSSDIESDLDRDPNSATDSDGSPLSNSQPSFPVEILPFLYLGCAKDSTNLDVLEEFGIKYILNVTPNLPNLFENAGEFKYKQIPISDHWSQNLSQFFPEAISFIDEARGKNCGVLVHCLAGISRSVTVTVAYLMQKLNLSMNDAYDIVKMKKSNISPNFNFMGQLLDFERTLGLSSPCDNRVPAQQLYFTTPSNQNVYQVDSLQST
Voltage-gated potassium channel subunit beta-2 (Rattus norvegicus), sequence (P62483 whole entry, looked up): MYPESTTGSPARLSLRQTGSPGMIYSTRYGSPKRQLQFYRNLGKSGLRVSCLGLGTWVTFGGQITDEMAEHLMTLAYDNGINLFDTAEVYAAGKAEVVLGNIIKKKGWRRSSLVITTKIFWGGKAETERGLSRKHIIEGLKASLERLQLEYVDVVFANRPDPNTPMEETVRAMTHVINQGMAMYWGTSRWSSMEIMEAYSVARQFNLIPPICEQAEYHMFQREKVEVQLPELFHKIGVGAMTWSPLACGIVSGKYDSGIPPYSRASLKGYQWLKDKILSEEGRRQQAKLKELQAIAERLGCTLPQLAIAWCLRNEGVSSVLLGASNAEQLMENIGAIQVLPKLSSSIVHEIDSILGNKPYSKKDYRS
Alpha-2C adrenergic receptor (Homo sapiens), sequence (P18825 whole entry, looked up): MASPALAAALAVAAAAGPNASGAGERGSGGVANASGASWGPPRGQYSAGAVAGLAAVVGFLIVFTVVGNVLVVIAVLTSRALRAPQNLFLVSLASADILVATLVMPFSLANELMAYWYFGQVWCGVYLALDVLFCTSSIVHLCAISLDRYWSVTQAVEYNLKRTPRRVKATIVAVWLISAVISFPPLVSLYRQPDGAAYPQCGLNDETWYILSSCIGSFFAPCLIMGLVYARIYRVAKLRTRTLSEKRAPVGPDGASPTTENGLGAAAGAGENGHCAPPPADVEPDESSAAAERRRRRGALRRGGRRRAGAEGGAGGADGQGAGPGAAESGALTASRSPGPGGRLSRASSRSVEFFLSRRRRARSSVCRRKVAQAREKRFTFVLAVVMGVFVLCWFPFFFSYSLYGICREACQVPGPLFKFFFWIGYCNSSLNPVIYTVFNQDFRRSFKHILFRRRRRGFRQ

Consider `COCc1cc(C)nc(SCC(=O)Nc2ccc(C)c(C)c2)c1C#N`, for which, in assay [1], the cell count came to 618. The inhibition in assay [1] was -2.6% (inactive); in assay [2] it was -92.9% (inactive); in assay [4], 5.65% (inactive); in assay [9], -8.23% (inactive). The same compound had a nuclei count in assay [2] of 161%. Further, the z-score is -2.03 in assay [3] (setting [10]), 0.714 in assay [3] (setting [11]) and 1.02 in [3] (setting [12]). In addition, the fluorescence slope in assay [5] is -0.269 (inactive). In assay [6], the NADPH fluorescence slope was -9.9e-06 (inactive). Further, the slope in assay [7] is 0.00532 (inactive). Besides, the result in [8] was inactive.
As to `CS(=O)(=O)CCC(C(=O)n1nnc2ccccc21)N1C(=O)c2ccccc2C1=O` (stereo unspecified), in assay [1], the cell count stood at 342. The inhibition in assay [1] was -6.4% (inactive); in assay [2], -46.5% (inactive); in [4], 3.42% (inactive); in assay [9] it was 26% (inactive). The same compound yielded a nuclei count in [2] of 134%. In addition, the z-score is 0.823 in [3] (setting [10]), -0.696 in assay [3] (setting [11]) and -1.53 in assay [3] (setting [12]). Further, the fluorescence slope in [5] was -0.419 (inactive). Also, the NADPH fluorescence slope in [6] is -5.5e-05 (inactive). Moreover, the slope in assay [7] was 0.00572 (inactive). Further, the outcome in assay [8] was inactive.
Regarding `c1cncc(-c2nnc3sc(C4CCCCC4)nn23)c1`, the cell count in assay [1] came out at 507. Besides, the inhibition is -5.5% (inactive) in assay [1], -138% (inactive) in [2], 8.31% (inactive) in assay [4] and 91.8% (active) in assay [9]. This compound also displayed a nuclei count in [2] of 106%. Also, the z-score in assay [3] (setting [10]) is 0.167; in assay [3] (setting [11]) it was -0.011; in assay [3] (setting [12]) it was 0.328. The fluorescence slope in [5] was -0.442 (inactive). The NADPH fluorescence slope in assay [6] was 1.1e-05 (inactive). Moreover, in assay [7], the slope is 0.00837 (inactive). In addition, the compound was called inactive in assay [8].
As to `CC(NC(=O)OC(C)(C)C)C(=O)Oc1ccc2ccc(=O)oc2c1` (stereo unspecified), the cell count in [1] turned out to be 566. In addition, the inhibition in [1] was -16.8% (inactive); in [2] it was -178% (inactive); in assay [4], 28.6% (inactive); in [9] it was 1.2% (inactive). Besides, in assay [2], the nuclei count was determined as 183%. Besides, the z-score in [3] (setting [10]) was 0.378; in assay [3] (setting [11]), 1.02; in assay [3] (setting [12]), -0.959. Besides, the fluorescence slope in assay [5] is -0.0856 (inactive). In addition, the NADPH fluorescence slope in assay [6] is -1.3e-05 (inactive). Besides, the slope in assay [7] was 0.00547 (inactive). Besides, the compound was called inactive in assay [8].
Turning to `O=c1oc2c3c4c(cc2c(C(F)(F)F)c1CCN1CCOCC1)CCCN4CCC3`, in assay [1], the cell count stood at 507. Moreover, the inhibition was -1% (inactive) in assay [1], -59.8% (inactive) in assay [2], -4.78% (inactive) in assay [4] and -7.21% (inactive) in assay [9]. Moreover, the nuclei count in assay [2] was 160%. Moreover, the z-score in [3] (setting [10]) is -0.81; in assay [3] (setting [11]) it was 0.512; in assay [3] (setting [12]) it was -1.2. Besides, the fluorescence slope in [5] was -0.315 (inactive). The NADPH fluorescence slope in assay [6] is -4.5e-05 (inactive). Further, the slope in assay [7] is 0.0309 (active). Besides, the compound was called inactive in assay [8].
In the case of `Clc1ccccc1CSc1nnc(-c2ccco2)c(-c2ccco2)n1`, the cell count in [1] worked out at 554. Besides, the inhibition in [1] is -6.9% (inactive); in [2], -21.1% (inactive); in assay [4], -10.5% (inactive); in [9] it was 19.9% (inactive). In addition, in assay [2], the nuclei count amounted to 157%. The z-score was -1.8 in [3] (setting [10]), 0.808 in [3] (setting [11]) and 0.169 in assay [3] (setting [12]). The fluorescence slope in [5] is -0.407 (inactive). Besides, in assay [6], the NADPH fluorescence slope was -1.8e-05 (inactive). In addition, in assay [7], the slope is 0.00446 (inactive). Further, the outcome in assay [8] was inactive.
In the case of `COc1ccc(-c2nnc3sc(-c4ccccc4OC)nn23)cc1`, the cell count in assay [1] worked out at 615. The inhibition was -8.4% (inactive) in assay [1], -30.4% (inactive) in [2], -11.5% (inactive) in assay [4] and 12.7% (inactive) in assay [9]. For the same compound, the nuclei count in assay [2] worked out at 153%. Also, the z-score in [3] (setting [10]) is 0.537; in assay [3] (setting [11]), -0.23; in assay [3] (setting [12]), -1.1. Further, the fluorescence slope in assay [5] is -0.413 (inactive). Further, the NADPH fluorescence slope in assay [6] is -4.4e-05 (inactive). In assay [7], the slope is 0.00877 (inactive). For the same compound, the result in [8] was inactive.
Turning to `CC1=C(C(=O)Nc2ccccc2)C(c2ccncc2)C(C#N)=C(SCC(=O)NC(C)C)N1` (stereo unspecified), in assay [1], the cell count amounted to 532. Also, the inhibition in assay [1] was -8.3% (inactive); in assay [2], -82.1% (inactive); in assay [4] it was -1.12% (inactive); in assay [9] it was 5.12% (inactive). The compound also yielded a nuclei count in [2] of 162%. For the same compound, the z-score is -0.265 in [3] (setting [10]), 0.666 in assay [3] (setting [11]) and 0.309 in assay [3] (setting [12]). In addition, the fluorescence slope in [5] was -0.309 (inactive). In [6], the NADPH fluorescence slope is 3.2e-06 (inactive). Also, the slope in [7] was 0.00489 (inactive). Also, in [8], the outcome was inactive.
In the case of `COc1cccc(OC)c1OCC(C)CNCC1CCCO1` (stereo unspecified), the cell count in [1] was 524. For the same compound, the inhibition in assay [1] was -5.6% (inactive); in assay [2], -156% (inactive); in assay [4] it was 9.39% (inactive); in [9] it was 11.3% (inactive). In [2], this compound returned a nuclei count of 123%. Moreover, the figures for the z-score in [3] (setting [10]), in [3] (setting [11]) and in assay [3] (setting [12]) were -1, 1.14 and 1.28, respectively. In addition, in [5], the fluorescence slope was -0.524 (inactive). For the same compound, in [6], the NADPH fluorescence slope was -5e-05 (inactive). Also, the slope in assay [7] is 0.00511 (inactive). The compound was called inactive in assay [8].
On to `CC(C)OC(=O)CC1=NC(=O)CS1`, for which, in [1], the cell count stood at 693. Moreover, the inhibition was -4% (inactive) in assay [1], -27.6% (inactive) in assay [2], -0.624% (inactive) in assay [4] and -2.62% (inactive) in [9]. In addition, the nuclei count in assay [2] was 175%. Besides, the z-score in [3] (setting [10]) was -0.0687; in assay [3] (setting [11]), -1.07; in assay [3] (setting [12]), 0.103. In addition, the fluorescence slope in assay [5] was -0.423 (inactive). For the same compound, the NADPH fluorescence slope in assay [6] is -4.2e-05 (inactive). Further, in assay [7], the slope was 0.00582 (inactive). Also, the compound was called inactive in [8].
As for `CCCc1cc(-c2nc(N)ncc2-c2ccc3c(c2)OCCCO3)c(O)cc1OC`, the cell count in assay [1] was found to be 570. Besides, the inhibition was -16.3% (inactive) in assay [1], -136% (inactive) in assay [2], 11.9% (inactive) in assay [4] and 91.5% (active) in assay [9]. The nuclei count in [2] amounted to 122%. Further, the z-score is 0.844 in assay [3] (setting [10]), -1.91 in assay [3] (setting [11]) and -0.934 in assay [3] (setting [12]). Also, the fluorescence slope in assay [5] was -0.519 (inactive). Besides, the NADPH fluorescence slope in assay [6] is -5.4e-05 (inactive). For the same compound, the slope in assay [7] is 0.00422 (inactive). Further, in [8], the outcome was inactive.
Take `c1ccc(OCc2nn3c(-c4cccnc4)nnc3s2)cc1`: in [1], the cell count was 598. The inhibition is -6.1% (inactive) in assay [1], -87.1% (inactive) in assay [2], -16.8% (inactive) in assay [4] and 22.5% (inactive) in assay [9]. In assay [2], this compound came in with a nuclei count of 146%. In addition, the z-score in assay [3] (setting [10]) is 0.586; in assay [3] (setting [11]), -1.52; in [3] (setting [12]), -0.25. The fluorescence slope in [5] is -0.423 (inactive). For the same compound, the NADPH fluorescence slope in assay [6] is -5.5e-05 (inactive). Also, the slope in assay [7] is 0.0063 (inactive). The compound was called inactive in assay [8].
